The record followed here is ChEMBL document CHEMBL1275331, “Discovery of a novel 5-HT(3) antagonist/5-HT(1A) agonist 3-amino-5,6,7,8-tetrahydro-2-{4-[4-(quinolin-2-yl)piperazin-1-yl]butyl}quinazolin-4(3H)-one (TZB-30878) as an orally bioavailable agent for irritable bowel syndrome” (J Med Chem, 2010).

Active and inactive are the calls of the source. No cut-off for these calls is given here. A value given as a limit tells only on which side of the number the result lay.

For data set [1], the target named is T1, 5-hydroxytryptamine receptor 3A (Homo sapiens, UniProt P46098).
T1 sequence (P46098 whole entry): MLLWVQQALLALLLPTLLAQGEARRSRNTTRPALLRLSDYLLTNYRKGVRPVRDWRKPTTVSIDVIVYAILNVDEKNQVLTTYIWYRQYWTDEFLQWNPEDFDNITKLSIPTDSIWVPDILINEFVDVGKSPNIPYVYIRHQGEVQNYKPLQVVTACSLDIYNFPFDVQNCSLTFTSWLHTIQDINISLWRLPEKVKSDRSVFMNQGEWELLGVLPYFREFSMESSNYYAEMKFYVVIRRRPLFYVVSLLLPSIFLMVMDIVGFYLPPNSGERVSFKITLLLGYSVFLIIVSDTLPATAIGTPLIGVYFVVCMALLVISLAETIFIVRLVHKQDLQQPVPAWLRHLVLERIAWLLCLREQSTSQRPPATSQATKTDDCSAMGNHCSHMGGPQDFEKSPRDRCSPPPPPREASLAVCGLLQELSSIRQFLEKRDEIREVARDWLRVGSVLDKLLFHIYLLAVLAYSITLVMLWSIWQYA
Description: Displacement of [3H]BRL-43694 from human 5HT3 receptor expressed in HEK293 cells by liquid scintillation counting. In kind it is cell-based. The method, boiled down: (§1)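 HEK-293 membranes expressing human 5-HT3 were incubated with 0.5 nmol/L [3H]BRL-43694 (final) for 60 min at 25 °C. Buffer: 50 mM Tris-HCl, 5 mM MgCl2, 1 mM EDTA, pH 7.5. Compound came from 270 μmol/L DMSO stock, diluted in buffer. Filtration was through GF/B presoaked in 0.5% polyethyleneimine, with two cold Tris washes. Run in duplicate or triplicate; percent inhibition calculated.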

Data set [2] concerns the target T2, 5-hydroxytryptamine receptor 3A (Cavia porcellus) (UniProt O70212).
T2 sequence (whole entry): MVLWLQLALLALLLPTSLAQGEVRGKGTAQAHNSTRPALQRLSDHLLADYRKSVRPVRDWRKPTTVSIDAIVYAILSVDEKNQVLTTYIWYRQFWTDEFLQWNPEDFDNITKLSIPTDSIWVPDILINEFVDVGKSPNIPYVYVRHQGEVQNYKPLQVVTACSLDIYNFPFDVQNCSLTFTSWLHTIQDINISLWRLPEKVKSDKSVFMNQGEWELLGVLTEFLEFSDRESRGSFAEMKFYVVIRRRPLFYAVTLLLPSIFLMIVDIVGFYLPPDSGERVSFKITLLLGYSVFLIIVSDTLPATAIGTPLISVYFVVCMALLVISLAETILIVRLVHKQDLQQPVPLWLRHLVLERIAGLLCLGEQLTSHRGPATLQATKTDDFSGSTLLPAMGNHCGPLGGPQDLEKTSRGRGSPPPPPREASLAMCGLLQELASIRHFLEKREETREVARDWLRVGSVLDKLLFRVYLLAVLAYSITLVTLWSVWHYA
Nature of the data set: Inhibition of 5HT3 receptor-mediated contraction of guinea pig ileum at 1 umol/L after 20 mins relative to control. It counts as tissue-based. Summed up:
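Ileum strips in Tyrode solution at 37 °C, gassed 5% CO2/95% O2, isotonic contractions under 1 g load. After at least 3 stable contractions to 10 μM 2-methyl-5-HT, tissue exposed to compound or DMSO vehicle for 20 min, then 10 μM 2-methyl-5-HT re-added; contraction expressed as % inhibition of control.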

Data set [3] addresses T3, 5-hydroxytryptamine receptor 1A (Homo sapiens, UniProt P08908).
T3 sequence (P08908 whole entry): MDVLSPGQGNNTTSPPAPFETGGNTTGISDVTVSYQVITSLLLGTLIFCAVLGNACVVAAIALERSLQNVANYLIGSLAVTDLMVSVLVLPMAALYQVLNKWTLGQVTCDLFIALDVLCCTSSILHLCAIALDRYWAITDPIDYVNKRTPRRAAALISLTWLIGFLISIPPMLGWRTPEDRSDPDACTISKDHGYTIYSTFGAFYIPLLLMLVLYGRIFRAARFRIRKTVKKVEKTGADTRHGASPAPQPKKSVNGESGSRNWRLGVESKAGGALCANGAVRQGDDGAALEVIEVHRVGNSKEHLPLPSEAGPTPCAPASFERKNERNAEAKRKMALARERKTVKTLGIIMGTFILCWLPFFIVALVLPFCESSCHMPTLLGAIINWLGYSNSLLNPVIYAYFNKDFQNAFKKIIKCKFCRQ
Nature of the data set: Displacement of [3H]8-OH-DPAT from human 5HT1A receptor expressed in CHO cells by liquid scintillation counting. In kind it is cell-based. Summed up: (§2)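 CHO-cell membranes with human 5-HT1A were incubated with 0.25 nmol/L [3H]8-OH-DPAT (final) for 60 min at 27 °C. Buffer: 50 mM Tris-HCl, 10 mM MgSO4, 0.5 mM EDTA, 0.1% ascorbic acid, pH 7.4. Compound came from 270 μmol/L DMSO stock, diluted in buffer. Filtration was through GF/C presoaked in 0.3% polyethyleneimine, with two cold Tris washes. Run in duplicate or triplicate; percent inhibition of binding calculated.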

In data set [4] the test system is Rattus norvegicus. Nature of the data set: Reduction in wrap restraint stress-induced defecation in rat diarrhea-predominant irritable bowel syndrome model at 1 to 10 mg/kg, po administered 1 hr prior to induction of stress. It counts as functional, organism-based. Summed up:
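Lightly anesthetized rats had upper bodies wrapped with adhesive tape, then returned to observation cages; feces counted 1 h after wrapping. Compound or vehicle given orally 1 h before restraint; unwrapped animals as normal group. n = 8 per group, mean (SD); Wilcoxon and nonparametric Dunnett's tests.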

The target in data set [5] is T4, 5-hydroxytryptamine receptor 1A (Homo sapiens) (UniProt P08908).
T4 sequence (whole entry): T3 sequence (P08908 whole entry)
Description: Displacement of [3H]8-OH-DPAT from human 5HT1A receptor expressed in CHO cells at 1000 nM by liquid scintillation counting. In kind it is cell-based. Summed up: as §2

Data set [6] deals with T4, 5-hydroxytryptamine receptor 1A (Homo sapiens). Description: Displacement of [3H]8-OH-DPAT from human 5HT1A receptor expressed in CHO cells at 100 nM by liquid scintillation counting. In kind it is cell-based. The method, boiled down:
as §2

The target of data set [7] is T5, 5-hydroxytryptamine receptor 3A (Homo sapiens) (UniProt P46098).
T5 sequence (whole entry): T1 sequence (P46098 whole entry)
Nature of the data set: Displacement of [3H]BRL-43694 from human 5HT3 receptor expressed in HEK293 cells at 1000 nM by liquid scintillation counting. It counts as cell-based. The method, boiled down: as §1

Data set [8] concerns the target T5, 5-hydroxytryptamine receptor 3A (Homo sapiens). Description: Displacement of [3H]BRL-43694 from human 5HT3 receptor expressed in HEK293 cells at 100 nM by liquid scintillation counting. It counts as cell-based. The method, boiled down:
as §1

Data set [9] can be described thus: Ratio of drug level in brain to blood in Sprague-Dawley rat at 3 mg/kg, po after 8 hrs. It counts as ADME, organism-based. On the set-up: dose 3 mg/kg, route oral. Summed up:
(§3)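 Rats dosed 3 mg/kg orally; total compound levels measured in brain and blood at 2, 4 and 8 h, brain/blood ratio derived. Mean ± SD of three rats.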

Data set [10] in a line: Drug level in Sprague-Dawley rat brain at 3 mg/kg, po after 4 hrs by HPLC analysis. In kind it is ADME, organism-based. Details: dose 3 mg/kg, route oral. As to conditions: read-out: Drug uptake. Summed up: (§4)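 Total compound concentration was measured in brain and blood at 2, 4 and 8 h after a single oral 3 mg/kg dose. Brain/blood ratio was also derived. Values are mean ± SD of three rats.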

Data set [11] in a line: Drug level in Sprague-Dawley rat blood at 3 mg/kg, po after 8 hrs by HPLC analysis. It counts as ADME, organism-based. Details: dose 3 mg/kg, route oral. As to conditions: whole blood, read-out: Drug uptake. The method, boiled down:
as §4

A short description of data set [12]: Drug level in Sprague-Dawley rat blood at 3 mg/kg, po after 2 hrs by HPLC analysis. Details: dose 3 mg/kg, route oral. It counts as ADME, organism-based. As to conditions: whole blood, read-out: Drug uptake. Summed up: as §4
Data set [13] is described as follows: Ratio of drug level in brain to blood in Sprague-Dawley rat at 3 mg/kg, po after 2 hrs. In kind it is ADME, organism-based. On the set-up: dose 3 mg/kg, route oral. Summed up:
as §3

The nature of data set [14]: Ratio of drug level in brain to blood in Sprague-Dawley rat at 3 mg/kg, po after 4 hrs. It counts as ADME, organism-based. On the set-up: dose 3 mg/kg, route oral. The method, boiled down: as §3
Data set [15] can be described thus: Drug level in Sprague-Dawley rat brain at 3 mg/kg, po after 2 hrs by HPLC analysis. In kind it is ADME, organism-based. Details: dose 3 mg/kg, route oral. The conditions noted are these: read-out: Drug uptake. The method, boiled down: as §4
A short description of data set [16]: Drug level in Sprague-Dawley rat blood at 3 mg/kg, po after 4 hrs by HPLC analysis. It counts as ADME, organism-based. On the set-up: dose 3 mg/kg, route oral. The conditions noted are these: whole blood, read-out: Drug uptake. Summed up:
as §4

A short description of data set [17]: Drug level in Sprague-Dawley rat brain at 3 mg/kg, po after 8 hrs by HPLC analysis. In kind it is ADME, organism-based. Details: dose 3 mg/kg, route oral. As to conditions: read-out: Drug uptake. The method, boiled down:
as §4

Take `Cc1sc2nc(SCCCN3CCN(c4ccc5ccccc5n4)CC3)n(N)c(=O)c2c1C`: the IC50 in [1] is 0.0484 µM; in data set [3], 0.0364 µM. Moreover, the inhibition in data set [2] was 41.9%.

Take `Cc1[nH]cnc1CN1CCc2c(c3ccccc3n2C)C1=O`: in data set [4], the inhibition entry is “Active”.

In the case of `Nn1c(=O)c2c(nc1[C@H]1CC[C@@H](N3CCN(c4ccc5ccccc5n4)CC3)CC1)CCCC2`, the inhibition in data set [5] was determined as 91.5%; in [6], 42.3%; in data set [7], 87.3%; in data set [8], 19.6%.

Take `CC(=O)N1CCc2c(sc3nc(CCCCN4CCN(c5ccc6ccccc6n5)CC4)n(N)c(=O)c23)C1`: the Kp at 8 h in [9] was 0.307. Besides, the IC50 was 0.0221 µM in [1] and under 0.01 µM in data set [3]. The figures for the concentration at 4 h in data set [10] and in data set [16] were 0.0195 µM and 0.0558 µM, respectively. The values for the concentration at 8 h in data set [11] and in data set [17] were 0.0437 µM and 0.0134 µM, respectively. Besides, the concentration at 2 h in [12] stood at 0.051 µM; in [15], 0.0151 µM. Further, the Kp at 2 h in [13] came to 0.294. For the same compound, the Kp at 4 h in data set [14] was 0.355.
